Source: PubChem
TRPC4 block – TRPC4 (mouse) channel inhibition; HEK293 TRPC4beta/mu-opioid, DAMGO-evoked Fluo4 calcium flux; hits give low values; B-score at 10 µM; actives 0.39% (n = 300,000);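 active = B-score over 3 SD under the library average, no early fluorescence shift, positive overall ratio signal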
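test system = HEK293 cells with stable TRPC4beta plus mu-opioid receptor expression | detection = Fluo4 Ca2+ flux fluorescence | read-out = integrated fluorescence ratio relative to baseline, converted to per-well B score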
TRPC6 act – activates the mouse TRPC6 cation channel; AID 2550; B-score at 10 µM; Q61143; HEK293-TRPC6 membrane potential dye fluorescence; hits give high values; actives 0.13% (n = 310,000);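 active = B-score of the integrated fluorescence ratio above library mean plus 3 SD, and starting fluorescence ratio within library mean plus 5 SD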;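 also: higher score means more depolarization so channel activation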
TRPC6 inh – inhibitors of mouse TRPC6 channel | Q61143 | B-score at 10 µM | actives 1.1% (n = 310,000) | HEK293-TRPC6, membrane potential dye, ACh-evoked depolarization; hits give low values;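 active = B-score under library mean minus 3 SD, initial fluorescence not abnormally high, positive integrated signal ratio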;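 also: B-score derived from integrated fluorescence ratio over the kinetic read; more negative B-score means stronger inhibition of depolarization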
DSG3 Ab inh – inhibitors of pemphigus antibody binding to human desmoglein-3; P32926; DSG3-coupled beads, scFv-anti-DSG3-GFP binding, flow cytometry; hits give low values; binding (percent of control), % at 10 µM; actives 0.48% (n = 310,000);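 active = binding more than 3 SD below its plate's average and above zero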;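 also: hits lower antibody fragment binding to DSG3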
Target sequence (P32926 whole entry, looked up, the tested form may be a part): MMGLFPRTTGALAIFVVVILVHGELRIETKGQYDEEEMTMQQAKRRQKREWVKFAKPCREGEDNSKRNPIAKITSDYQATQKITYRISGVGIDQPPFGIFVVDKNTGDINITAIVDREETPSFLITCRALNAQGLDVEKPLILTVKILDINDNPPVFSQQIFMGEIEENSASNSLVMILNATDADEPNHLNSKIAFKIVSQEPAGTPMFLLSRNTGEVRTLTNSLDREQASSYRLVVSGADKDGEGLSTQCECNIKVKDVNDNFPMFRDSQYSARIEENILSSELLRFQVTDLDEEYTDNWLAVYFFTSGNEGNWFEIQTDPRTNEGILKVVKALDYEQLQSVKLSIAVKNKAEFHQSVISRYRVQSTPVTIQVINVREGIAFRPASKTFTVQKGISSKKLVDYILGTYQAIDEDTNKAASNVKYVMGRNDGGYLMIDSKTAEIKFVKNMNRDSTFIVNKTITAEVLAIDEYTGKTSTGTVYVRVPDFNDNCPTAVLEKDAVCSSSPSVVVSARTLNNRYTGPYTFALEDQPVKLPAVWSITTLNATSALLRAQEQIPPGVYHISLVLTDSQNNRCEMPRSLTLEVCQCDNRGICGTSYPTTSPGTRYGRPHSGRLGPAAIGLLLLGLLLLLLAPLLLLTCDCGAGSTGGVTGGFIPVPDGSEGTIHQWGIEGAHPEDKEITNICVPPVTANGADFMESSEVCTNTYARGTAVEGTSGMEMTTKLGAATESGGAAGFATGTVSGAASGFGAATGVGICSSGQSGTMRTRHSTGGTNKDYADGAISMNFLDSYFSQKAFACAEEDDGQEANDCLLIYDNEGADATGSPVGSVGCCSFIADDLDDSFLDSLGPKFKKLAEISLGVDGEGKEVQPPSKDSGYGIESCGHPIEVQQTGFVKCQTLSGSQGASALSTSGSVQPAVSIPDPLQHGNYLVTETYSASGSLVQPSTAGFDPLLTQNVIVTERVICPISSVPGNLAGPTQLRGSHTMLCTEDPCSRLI
TRPC4 potent – allosterically enhances the mouse TRPC4 cation channel; Q9QUQ5; HEK293 TRPC4beta/mu-opioid, DAMGO EC20, Fluo-4 Ca2+ flux; hits give high values; B-score at 10 µM; actives 0.42% (n = 310,000); AID 2227;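 active = B-score of calcium response area above 5 SD of library B-scores, with initial fluorescence ratio within 5 SD of library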;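 also: B-score of integrated fluorescence ratio over time as area under calcium response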
TRPC4 act – opens the mouse TRPC4 cation channel | HEK293 TRPC4beta/mu-opioid, Fluo4 calcium fluorescence; hits give high values | B-score at 10 µM | actives 0.49% (n = 310,000);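 active = B-score above 5 SD of library B-scores, and initial fluorescence ratio not above library mean plus 5 SD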;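 also: positive B-score marks a calcium rise read as TRPC4 activation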
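System: HEK293 cells stably co-expressing mouse TRPC4beta and mu-opioid receptor; Schedule: Fluo4 dye loading 45 min at room temperature, 110 s recording; Detection: Fluo4 fluorescence, kinetic; Evaluation: B-scored integrated calcium fluorescence ratio; Controls: buffer (low) and maximal DAMGO (high).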
The depositor's hits bear a star; i = inactive; ? = inconclusive; . = not tested or not shown. The list is not random: actives were taken first. Their share in the collection is about 2.5%.

SMILES	TRPC4 block	TRPC6 act	TRPC6 inh	DSG3 Ab inh	TRPC4 potent	TRPC4 act
Cc1c(Cl)cccc1NC(=S)N1CCN(c2ccc([N+](=O)[O-])cn2)CC1	i	i	i	90*	i	i
CCOC(=O)Cc1csc(-n2sc3ccccc3c2=O)n1	i	i	i	44*	i	i
Cc1ccccc1NC(=S)NCc1ccccc1	i	i	i	114	i	i
COc1ccccc1N1CCN(C(c2cccs2)C(C)NC(=O)c2cccs2)CC1 (configuration not stated)	i	i	i	123	i	84*
COc1ccc(OC)c(CN2CCN(CC(=O)Nc3ccccc3C(=O)NC3CC3)CC2)c1	.	.	.	109	.	.
CCCN(CC(=O)Nc1ccccc1C)C(=O)C1CC(=O)N(Cc2ccccc2)C1 (configuration not stated)	i	i	i	96	i	i
CC1C(=O)N2CCCc3cc(NC(=O)C4CC4)cc1c32 (configuration not stated)	i	i	i	?	i	i
Cc1ccc(S(=O)(=O)N2CCCC2CNC(=O)C(=O)NC2CC2)cc1 (configuration not stated)	i	i	i	104	i	i
Cc1ccc(SCCN)cc1C	i	i	i	91	i	83*
CC12CC3CC(C1)CC(C(=O)NNC(=O)c1ccncc1)(C3)C2	.	.	.	134	.	.
O=C(NCc1nnc2c(C(F)(F)F)cc(Cl)cn12)c1cccs1	i	i	i	109	i	i
Cc1ccc(NC(=O)CCN2CCC(Cc3ccccc3)CC2)cc1	i	i	i	112	i	96*
Cc1noc(C(F)(F)F)c1C(=O)NNC(=O)c1cccc(C(F)(F)F)c1	i	i	i	106	i	i
CC[n+]1c(C=C2C=C(C)OC(C)=C2)sc2ccccc21	-8*	i	i	136	i	i
Cn1nnc2sc3c(c2c1=O)CCCC3	i	i	i	79*	i	i
C=CCn1c(NCc2ccco2)nc2ccccc21	i	i	i	98	34*	i
O=C(NCc1ccccc1)/C(=C/c1ccccc1)NC(=O)c1ccco1	i	i	i	?	i	i
Cc1c(N(C)S(=O)(=O)c2cc(C(=O)Nc3ccccn3)ccc2Cl)c(=O)n(-c2ccccc2)n1C	-5*	i	i	99	i	i
Cc1cc(=O)n2nc(N3CCCC(C(=O)NCCCN4CC(C)CC(C)C4)C3)sc2n1 (configuration not stated)	i	i	i	99	i	47*
O=S(=O)(NNc1ncc(C(F)(F)F)cc1Cl)c1ccccc1	.	.	.	112	.	.
CN(C)CCNc1ccc(Cl)cc1[N+](=O)[O-]	i	i	i	98	21*	i
Cc1cccc(NS(=O)(=O)c2ccc3oc(=O)ccc3c2)c1C	i	i	i	107	i	i
CCCC[C@@H]1CNCCN1CCc1cccc(F)c1	i	i	i	107	i	i
CC(=O)Nc1ccc2nc(NS(=O)(=O)c3ccc(C)cc3)sc2c1	i	i	i	91	i	i
O=C(COC(=O)c1ccccc1C(=O)c1ccc(Cl)cc1)NCCc1ccccc1	i	i	i	108	14*	i
Cc1cccc(C)c1N(CC(=O)NCc1ccc(F)cc1)C(=O)c1csnn1	i	i	i	95	i	i
CN(C)CCOc1cccc(Cl)c1	i	i	i	99	i	i
